Data on 1 molecule can be found in ChEMBL document CHEMBL4266027, “Cyanobufalins: Cardioactive Toxins from Cyanobacterial Blooms” (J Nat Prod, 2018).

The structures appear in SMILES notation.

Usually EC50 stands for the concentration giving half of the maximal effect.

In data set [1] the test system is MES-SA/Dx5. Put plainly: Cytotoxicity against human MES-SA/Dx5 cells assessed as decrease in cell viability after 72 hrs by MTS assay. The data set is classed as functional, cell-based. The note with it: MES-SA/Dx5, 72 h. In short, it runs like this: (§1)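 Cell proliferation assay using the MTS reagent. Compounds were tested as a dilution series, and EC50 values were derived from the concentration–response data.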
On the technique in general: Tetrazolium assays rely on reduction of a dye to a coloured formazan, in cell work by metabolically active cells.

Data set [2] in a line: Cytotoxicity against human LOX cells assessed as decrease in cell viability after 72 hrs by MTS assay. The data set is classed as functional, cell-based. The procedure, abridged: as §1
In data set [3] the test system is HUVEC. Put plainly: Cytotoxicity against human HUVEC cells assessed as decrease in cell viability after 72 hrs by MTS assay. Type of data set: cell-based. The procedure, abridged:
as §1

Data set [4] concerns Cardiac muscle cell. Put plainly: Toxicity in human inducible pluripotent stem cell derived cardiomyocytes assessed as change in beating amplitude at 40 nM after 8 mins. The data set is classed as cell-based. The note with it: 0.04 µM. In short, it runs like this:
(§2)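 Human iPSC-derived cardiomyocytes (Cor.4U) were grown to stable beating cultures and monitored by impedance in real time with 20 s recordings. Compounds were given as a dilution series from 0.32 nM to 5 μM, dosed twice 24 h apart, with monitoring over 48 h. Beating amplitude was taken from each negative peak to the following positive peak and reported as % change.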

The test system of data set [5] is Cardiac muscle cell. The experiment in a line: Toxicity in human inducible pluripotent stem cell derived cardiomyocytes assessed as change in beating amplitude at 1.6 nM after 4 hrs. Type of data set: cell-based. The conditions noted are these: 0.0016 µM. In short, it runs like this:
as §2

The test system of data set [6] is Cardiac muscle cell. The experiment in a line: Toxicity in human inducible pluripotent stem cell derived cardiomyocytes assessed as change in beating amplitude at 8 nM after 66 mins. The conditions noted are these: 1.1 h, 0.008 µM. Type of data set: cell-based. The procedure, abridged:
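Cor.4U hiPSC-derived cardiomyocytes grown to stable beating cultures, then monitored by impedance in RTCA Cardio plates with 20 s recordings. Compounds tested as a dilution series from 0.32 nM to 5 μM, dosed twice 24 h apart, followed over 48 h. Beating amplitude is taken from each negative peak to the next positive peak and reported as percent change.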

In data set [7] the test system is Cardiac muscle cell. Put plainly: Toxicity in human inducible pluripotent stem cell derived cardiomyocytes assessed as change in beating amplitude at 40 nM after 33 mins. The data set is classed as cell-based. The conditions noted are these: 0.55 h, 0.04 µM. In short, it runs like this: as §2
Data set [8] has as its system LoVo. Put plainly: Cytotoxicity against human LoVo cells assessed as decrease in cell viability after 72 hrs by MTS assay. The data set is classed as functional, cell-based. In short, it runs like this:
as §1

In data set [9] the test system is Cardiac muscle cell. The experiment in a line: Toxicity in human inducible pluripotent stem cell derived cardiomyocytes assessed as change in beating amplitude at 8 nM after 12 hrs. The data set is classed as cell-based. The note with it: 0.008 µM. In short, it runs like this: as §2
Data set [10] has as its system BT-474. Put plainly: Cytotoxicity against human BT474 cells assessed as decrease in cell viability after 72 hrs by MTS assay. The data set is classed as functional, cell-based. The conditions noted are these: BT-474, 72 h. The procedure, abridged:
as §1

For data set [11], the system named is NCI-H1975. Put plainly: Cytotoxicity against human NCI-H1975 cells assessed as decrease in cell viability after 72 hrs by MTS assay. Type of data set: functional, cell-based. The conditions noted are these: NCI-H1975, 72 h. In short, it runs like this:
as §1

In data set [12] the test system is Cardiac muscle cell. The experiment in a line: Toxicity in human inducible pluripotent stem cell derived cardiomyocytes assessed as change in beating amplitude at 0.32 nM after 4 hrs. The data set is classed as cell-based. The note with it: 0.00032 µM. In short, it runs like this: as §2
In data set [13] the test system is MES-SA. The experiment in a line: Cytotoxicity against human MESSA cells assessed as decrease in cell viability after 72 hrs by MTS assay. The data set is classed as functional, cell-based. In short, it runs like this:
as §1

For data set [14], the system named is U-87 MG. The experiment in a line: Cytotoxicity against human U87MG cells assessed as decrease in cell viability after 72 hrs by MTS assay. The data set is classed as functional, cell-based, U-87MG ATCC. In short, it runs like this:
as §1

For the molecule `CC1(C)[C@@H](OC(N)=O)C=C[C@]2(C=O)[C@H]3CC[C@]4(C)[C@@H](c5ccc(=O)oc5)[C@@H](Cl)C[C@]4(O)C3=CC[C@@H]12`, the EC50 was 5.8 nM in data set [1]; 3.7 nM in [2]; 9.7 nM in data set [3]; 5.6 nM in [8]; 3.7 nM in data set [10]; 3.1 nM in [11]. In addition, the results for the EC50 in data set [13] and in data set [14] were 6.8 nM and 5.7 nM, respectively. The Activity in data set [4] is recorded as 2.6%; in data set [5], 9.7%; in data set [6] it was 14%; in data set [7], 13%; in [9] it was -18%; in data set [12] it was 19%.
